Results pooled from the literature.
MET: Hepatocyte growth factor receptor (MET, Homo sapiens, UniProt P08581)
MET M1250T: Hepatocyte growth factor receptor (MET, Homo sapiens, UniProt P08581, M1250T)

Structure (SMILES) | target | assay | conditions | quantity | result
Cc1cnc(NC2CCOCC2)nc1-n1cnc(C(=O)NC(CN)c2cc(F)cc(Cl)c2)c1 (stereo not drawn) | Hepatocyte growth factor receptor (MET, Homo sapiens, UniProt P08581, D1228N) | enzyme activity, inhibitor, radiometric | 1 µM | remaining activity | 97%
Cc1cc(C)c(-n2ccn3nc(-c4cccnc4)cc23)cc1NC(=O)c1cc(C#N)cc(S(F)(F)(F)(F)F)c1 | MET | cell-free assay, competition with immobilised ligand | 0.1 µM | remaining binding | 82.8%
Nc1ncnc2occ(-c3ccc(NC(=O)Nc4cc(C(F)(F)F)ccc4F)cc3)c12 | MET | cell-free assay | 20 µM | remaining signal | 8.8%
Cc1ccc(NC(=O)c2ccc(C)c(C(F)(F)F)c2)cc1C#Cc1nn(C2CCC(O)CC2)c2ncnc(N)c12 (stereo not drawn) | MET M1250T | cell-free assay | 10 µM | remaining signal | 136%
COc1cc(-c2cn(C3CCc4c(F)cccc4N(CC(F)(F)F)C3=O)nn2)ccc1-n1cnc(C)c1 (stereo not drawn) | MET | cell-free assay, competition with immobilised ligand | 1 µM | remaining binding | 100%
N[C@H]1CCN(c2nccc(-c3cnn4ncccc34)n2)C1 | MET M1250T | binding | 1 µM | remaining binding | 100%
Cc1cc(NC(=O)c2cccc3cc(-c4cccc5[nH]nc(N)c45)ccc23)ccc1F | MET M1250T | enzyme activity, inhibitor | 0.1 µM | activity vs control | 113%
CC(=O)Nc1c(C(C)=O)c(=O)n(C)c2nc(-c3ccc(Cl)cc3Cl)c(-c3ccc(Cl)cc3)cc12 | MET M1250T | cell-free assay, competition with immobilised ligand | 1 µM | remaining binding | 100%
CNC(=O)c1cc2c(Oc3ccc(NC(=O)C4(C(=O)Nc5ccc(F)cc5)CC4)cc3)ccnc2cc1OC | Hepatocyte growth factor receptor (MET, Homo sapiens, UniProt P08581, D1228H) | enzyme activity, inhibitor, radiometric | 1 µM | inhibition | 103%
